# Laboratory results taken from PubChem BioAssay AID624466 (The Scripps Research Institute Molecular Screening Center, 2012).
# In all, about 360,000 compounds went through this assay and about 5,400 (1.5%) were called active.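 The calls were made as follows: active = inhibition above a per-plate cutoff, the mean inhibition of test compounds on that plate plus 3 SD (cut at about 49% in these data); inactive = the rest.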 Shown is part of a subset that was picked to be rich in actives.
# Biological target: Trace amine-associated receptor 1 (Homo sapiens) (UniProt Q96RJ0)
# Test: blockers of beta-PEA-driven TAAR1 calcium signal – Fluo-8 calcium fluorescence, CHO RD-HGA16 cells, primary screen (AID 624466);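 also: 0% = DMSO plus EC80 beta-PEA response and 100% = DMSO alone without agonist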
# Conditions: CHO RD-HGA16 TAAR1, Fluo-8 calcium fluorescence, antagonist; at 3 µM; hits give high values
# Procedure, shortened: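 Test system: hTAAR1-expressing CHO RD-HGA16 cells, Gα16-coupled; Probe or stimulus: EC80 β-phenethylamine stimulus; Compound dosing: single nominal final test compound concentration of 3 µM; Timing: 140 s kinetic read after compound, 140 s after agonist; Signal: Fluo-8 calcium-sensitive fluorescence; Measure: % inhibition of agonist calcium response; Controls: DMSO and EC80 PEA controls.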
# Sequence of Trace amine-associated receptor 1 (Homo sapiens) (Q96RJ0 whole entry, looked up): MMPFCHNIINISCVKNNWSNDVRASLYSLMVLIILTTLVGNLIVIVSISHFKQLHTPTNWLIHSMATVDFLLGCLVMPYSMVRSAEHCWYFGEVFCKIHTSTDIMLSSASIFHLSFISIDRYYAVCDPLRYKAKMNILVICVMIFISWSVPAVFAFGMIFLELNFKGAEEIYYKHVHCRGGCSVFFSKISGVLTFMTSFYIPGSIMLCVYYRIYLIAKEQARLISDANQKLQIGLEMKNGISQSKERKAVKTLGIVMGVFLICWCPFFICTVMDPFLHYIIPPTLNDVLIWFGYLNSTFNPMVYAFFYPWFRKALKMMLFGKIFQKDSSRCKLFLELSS
row,Compound,inhibition
1,COc1cccc(C(=O)NCCS(=O)(=O)NCC2CCCO2)c1 (centres undefined),4.1% (inactive)
2,COC(=O)[C@]12C[C@H](CC(=O)NCc3cccc(C(F)(F)F)c3)C(=O)N(Cc3ccc4c(c3)OCO4)C1=C[C@H](COCc1ccccc1)O[C@@H]2C,-19.1% (inactive)
3,CC1CCN(C(=O)c2ncn3c2C(=O)N[C@@H](C)C3)CC1,-2.44% (inactive)
4,COc1ccc(-c2cc(C(=O)N(C)Cc3ccc(OC)c(OC)c3OC)c3ccccc3n2)cc1OC,78.5% (active)
5,COc1cccc(CC2(CO)CCN(Cc3cnc(-c4cccc(C)c4)nc3)CC2)c1,5.01% (inactive)
6,COc1ccccc1C(=O)N1O[C@]23C=C[C@]14C[C@@H](O)CC[C@]4(C)C2CC[C@]1(C)[C@@H]([C@H](C)/C=C/[C@H](C)C(C)C)CC[C@H]13 (some centres undefined),2.31% (inactive)
7,COC(=O)c1cc(NC(=O)c2cc(C(C)(C)C)nn2Cc2cccc(C)c2)ccc1N1CCOCC1,50.4% (active)
8,Cc1cccc(C)c1NC(=O)CNC(=O)C1CCCC1,100% (active)
9,CCOC(=O)c1sc(=NC(=O)c2ccc(Br)cc2)n(C)c1C,-21.9% (inactive)
10,Cc1ccccc1OCC(=O)Nc1ccc(N2CCN(C(=O)C(C)C)CC2)c(Cl)c1,51.1% (active)
11,C=CCn1c(=O)c(C(=O)NCc2ccc3c(c2)OCO3)c(O)c2ccccc21,-8.39% (inactive)
12,CC(=O)c1ccc(N2CCN(C(=O)c3ccc4nc[nH]c4c3)CC2)cc1,-29.8% (inactive)
13,CC(=O)N1C[C@@H](CO)[C@@H](N(C)C(=O)C(C)(C)C)C[C@H]1c1ccccc1Br,-17.9% (inactive)
14,CSc1ccc(C#N)cc1NC(=O)c1cccc(Cl)c1,-1.36% (inactive)
15,Cc1ccc2nc(-c3ccc(CN4CCC(n5cc(-c6ccccc6)[nH]c5=O)CC4)cc3)c(-c3ccccc3)nc2c1,14.1% (inactive)
16,CCCCNC(=O)OC1CC2CC1[C@H]1CCCCN1C2=O (some centres undefined),-1.17% (inactive)
17,COc1ccc(NC(=O)c2cn(-c3ccccc3)nc2SC)cc1,-11.6% (inactive)
18,Fc1ccc(/C=N/Nc2nc(-c3cccnc3)nc3ccccc23)cc1,55.8% (active)
19,O=[N+]([O-])c1cc([N+](=O)[O-])c2cccnc2c1O,2.43% (inactive)
20,COCc1cc(N2CCN(C(=O)OC(C)(C)C)C[C@@H]2C)ccc1N1CCN(Cc2ccccc2)[C@H](C)C1,-3.16% (inactive)
21,CC[C@@H]1CCCCc2ccccc2[C@@H](C(=O)C[C@H](O)CC(C)=O)OC1=O,13.4% (inactive)
22,O=C(CN1CCN(S(=O)(=O)c2cccc(Cl)c2)CC1)N1CCCCC1,6.11% (inactive)
23,COc1ccc(NC(=O)c2cc(-c3ccc(C)o3)nc3ccccc23)cc1,57.4% (active)
24,CCc1ccccc1OCC(=O)Nc1ccc(C)c(S(=O)(=O)N2CCCCCC2)c1,53.6% (active)
25,Cc1c(C(=O)NCCCc2ccccc2)cccc1[N+](=O)[O-],1.14% (inactive)
26,O=C(Nc1c(Cl)c(C2CC2)nn1-c1ccccc1)C(Cl)(Cl)Cl,-12.3% (inactive)
27,COc1ccccc1N1CC(C(=O)NCCN2C(=O)S/C(=C\c3cccnc3)C2=O)CC1=O (centres undefined),-4.74% (inactive)

row,Compound,inhibition
1,CCOc1ccc(Cn2nnc(C(=O)NCc3ccccc3)c2N)cc1,55.6% (active)
2,Cc1ccc(-c2noc(CNC(=O)c3ccoc3C)n2)cc1,-42.9% (inactive)
3,CC1(C)OC(=O)C2=C(CC(CCc3ccccc3)OC2c2ccc(Cl)cc2)O1 (centres undefined),18.9% (inactive)
4,Cc1cc(C)c2cc(C#N)c(N3CCNCC3)nc2c1,76.6% (active)
5,Cc1cc2c(nc1C)CCCN2C,0.43% (inactive)
6,CC(C)(C)c1ccc(CN2C(=O)c3ccccc3S2(=O)=O)cc1,8.91% (inactive)
7,O=C(NS(=O)(=O)c1cccs1)[C@H]1O[C@@H](n2ccc(=O)[nH]c2=O)[C@H](O)[C@@H]1O,-23.6% (inactive)
8,Oc1ccc(/C=N/Nc2nc(-c3ccccc3F)nc3ccccc23)c(O)c1,82.1% (active)
9,COc1ccccc1N1CCN(C(=O)c2cn(-c3ccccc3)nc2-c2cccnc2)CC1,22.2% (inactive)
10,CC(C)C[C@H](NC(=O)CC1CCCC1)C(=O)N1CCC[C@H]1C(=O)NCc1ccccc1,-24.5% (inactive)
11,O=C(Nc1ccccc1-c1nnn(CC(=O)N2CCN(c3ccccc3)CC2)n1)c1cccs1,62% (active)
12,Cc1ccccc1-n1nnc2c(=O)oc3ccccc3c21,-7.09% (inactive)
13,O=C1NC[C@H](CCCCN2C[C@H](Cc3ccc(O)cc3)N(CCc3ccccc3)C(=O)C2=O)N(CCc2ccccc2)C1=O,5.71% (inactive)
14,CC1(C)OC(=O)C2=C(C[C@@H](C3CCCCC3)O[C@@H]2c2ccc(Cl)cc2)O1,-31% (inactive)
15,Cc1ccc(-c2cc(=O)[nH]c(NCc3ccccc3)n2)cc1,-9.41% (inactive)
16,COc1ccc(-c2ccccc2C2Cc3nnccc3CN2C(=O)Nc2ccccc2)cc1 (centres undefined),-11.4% (inactive)
17,CCOC(=O)C1=C(NC(=S)NC(=O)c2ccccc2)c2ccccc2CC1(C)C,59.3% (active)
18,COc1cccc(/C=N/Nc2cc(C)nc(-c3ccccc3O)n2)c1O,64.5% (active)
19,CCCC[C@@H]1CN=C(N)N1CCc1cc(C(F)(F)F)cc(C(F)(F)F)c1,0.75% (inactive)
20,Cc1ccc(S(=O)(=O)N2CC3C(=O)C[C@@H](c4ccccc4Cl)N(S(=O)(=O)c4ccc(C)cc4)C3CC2c2ccccc2)cc1 (some centres undefined),2.68% (inactive)
21,COC(=O)c1ccccc1SC1CC(=O)N(c2cccc(C)c2)C1=O (centres undefined),-3.32% (inactive)
22,O=C(COC(=O)c1ccc(O)cc1O)NC(=O)c1ccccc1,-0.49% (inactive)
23,O=C(COC(=O)c1cc(S(=O)(=O)N2CCOCC2)ccc1Cl)NCCc1ccccc1,-6.27% (inactive)
24,COc1cccc(CNC(=O)[C@H]2CCCN2C(=O)[C@H]2CCCN2C(=O)C2CCCCC2)c1,-16.5% (inactive)
25,CCOc1ccc(NC(=O)N(CC(C)C)CC(C)C)cc1,-6.6% (inactive)
26,CC(C)c1c(C(=O)N/N=C/c2ccccc2C(=O)O)nnn1-c1nonc1N,-11.8% (inactive)
27,CC(C)(C)C(=O)Nc1ccc(C(=O)N/N=C/c2ccccc2OC(=O)c2ccc(Cl)cc2Cl)cc1,26.4% (inactive)
